Here are results for 13 molecules from ChEMBL document CHEMBL1124344, “5-Piperazinylalkyl-2(3H)-oxazolones with neuroleptic activity” (J Med Chem, 1989).

Data set [1] relates to Mus musculus. The experiment in a line: Antagonistic activity against amphetamine-induced Hypermobility in mice, by administering perorally at a dose of 100 mg/kg. Format: functional. The note with it: route oral. An outline of the steps: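 Male mice in groups of five, fasted overnight, given oral drug in arabic gum suspension (10 mL/kg) 1 or 5 h ahead. Amphetamine 4 mg/kg ip given 30 min after drug. Ten minutes later locomotion is recorded for 15 min in a photocell actophotometer. ED50 is 50% reduction versus control hypermotility, by probit analysis. Parenthetical entries give the maximal dose and percent activity.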

The nature of data set [2]: Lethal dose in mice (LD50) following i.p. dosing. It is filed as toxicity, organism-based. The note with it: mouse, in vivo, ip. An outline of the steps: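 Acute toxicity tested in mice by the intraperitoneal route. LD50 is the dose killing 50% of treated mice, computed by Finney probit analysis; values are approximate.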
Data set [3] deals with Rattus norvegicus. The experiment in a line: Antagonistic activity against apomorphine-induced stereotypy in rats, by administering perorally at a dose of 100 mg/kg. It is filed as functional. The note with it: route oral. Put shortly: (§1)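 Male rats fasted overnight and given oral doses in arabic gum suspension (10 mL/kg) 1 h, or 1 and 5 h, before challenge. Apomorphine 3 mg/kg iv, with stereotypy observed 20 min later. ED50 is the dose inhibiting stereotypy in 50% of rats, per Janssen's method. Parenthetical entries give the maximal dose and percent activity.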

Data set [4] concerns Rattus norvegicus. The experiment in a line: Activity to evoke catalepsy in rats, by administering perorally at a dose of 100 mg/kg. It is filed as functional. The note with it: route oral, read-out: Inhibition. Put shortly:
(§2)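 Rats fasted overnight and given oral doses in arabic gum suspension (10 mL/kg), 1 h before screening or 1 and 5 h before profile testing. Forelegs placed on a horizontal bar 7 cm high, three times at 5-min intervals. Immobility of at least 15 s counts as catalepsy. ED50 is the dose giving catalepsy in 50% of rats, by probit analysis. Parenthetical entries give the maximal dose and percent activity.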

Data set [5] deals with Mus musculus. The experiment in a line: Inhibition of spontaneous motor activity in mice, by administering perorally. It is filed as functional. The note with it: po. Put shortly: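 Mice in groups of five were dosed orally with gum arabic suspensions at 10 mL/kg after an overnight fast, with a vehicle control group. Locomotion was counted for 10 min in a photocell activity cage, in at least two groups per dose. ED50, by probit analysis, is the dose giving 50% inhibition against controls.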

Data set [6] relates to Mus musculus. The experiment in a line: Inhibition of amphetamine-induced hypermobility in mice following p.o. administration. It is filed as functional. The note with it: po. An outline of the steps: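 Compounds were given orally to male mice (gum arabic suspension, 10 mL/kg, fasted) in groups of five. Amphetamine 4 mg/kg ip followed 30 min later. After another 10 min, motility was recorded for 15 min with a photocell actophotometer. ED50, by probit analysis, is the dose giving 50% reduction against controls.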

The subject of data set [7] is Mus musculus. The experiment in a line: Inhibition of spontaneous motor activity in mice, by administering perorally at a dose of 100 mg/kg. It is filed as functional. The note with it: route oral. Put shortly: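 Mice fasted overnight, then dosed orally with compound (weighed as base) suspended in arabic gum, 10 mL/kg, with vehicle controls; 1 h pretreatment for screening tests, 1 or 5 h for others. Groups of five; locomotor activity counted 10 min in photocell activity cage, at least two groups per dose. ED50 = dose giving 50% inhibition versus controls, by probit analysis.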

Data set [8] relates to Rattus norvegicus. The experiment in a line: Activity to evoke catalepsy in rats, by administering perorally at a dose of 70 mg/kg. The note with it: route oral. Format: functional. An outline of the steps: as §2
Data set [9] concerns Rattus norvegicus. The experiment in a line: Antagonistic activity against apomorphine-induced stereotypy in rats, by administering perorally. Format: functional. The note with it: po. Put shortly:
as §1

The test system of data set [10] is Rattus norvegicus. The experiment in a line: Activity to evoke catalepsy in rats, by administering perorally. Format: functional. The note with it: po. An outline of the steps:
as §2

In data set [11] the test system is Rattus norvegicus. The experiment in a line: Antagonistic activity against apomorphine-induced stereotypy in rats, by administering perorally at a dose of 150 mg/kg. Format: functional. The note with it: route oral. Put shortly: as §1
For data set [12], the system named is Rattus norvegicus. The experiment in a line: Activity to evoke catalepsy in rats, by administering perorally at a dose of 150 mg/kg. The note with it: route oral. Format: functional. An outline of the steps: as §2
Data set [13] relates to Rattus norvegicus. The experiment in a line: Activity to evoke catalepsy in rats, by administering perorally at a dose of 200 mg/kg. Format: functional. The note with it: route oral. An outline of the steps:
as §2

Usually inhibition in vivo stands for the relative decrease from the control value, in per cent. Higher therefore signals a response far below the control. By LD50 is commonly meant the dose expected to kill half of the subjects tested. The ED50 is the dose at which the effect has come halfway, by size or by number of responders. Take `Oc1nc(-c2ccc(F)cc2)c(CCN2CCN(c3ccc(Cl)cc3)CC2)o1`: the inhibition in vivo at 100 mg/kg with Mus musculus [1] and with Rattus norvegicus [3] was 0% each time. Besides, the median lethal dose (LD50) in [2] was over 1000 mg/kg. Further, the percent of rats showing catalepsy at 100 mg/kg in the data set on Rattus norvegicus [4] turned out to be 0%. In addition, the ED50 with Mus musculus [5] came out at 200 mg/kg.
Take `Oc1nc(-c2ccc(F)cc2)c(CCN2CCN(c3cccc(C(F)(F)F)c3)CC2)o1`: the figures for the ED50 in the data set on Mus musculus [6] and with Mus musculus [5] were 11.6 mg/kg and 16.9 mg/kg, respectively. Moreover, the 50% lethal dose (LD50) in [2] is over 1000 mg/kg. In the data set with Rattus norvegicus [3], this molecule displayed an inhibition in vivo at 100 mg/kg of 0%. Further, the percent of rats showing catalepsy at 100 mg/kg with Rattus norvegicus [4] turned out to be 0%.
Consider `COc1ccc(N2CCN(CCc3oc(O)nc3-c3ccc(F)cc3)CC2)cc1`, for which the inhibition in vivo at 100 mg/kg with Mus musculus [1] was found to be 0%; in the data set on Rattus norvegicus [3] it was 0%; in the data set on Mus musculus [7] it was 33%. The molecule further registered a 50% lethal dose (LD50) in data set [2] of over 1000 mg/kg. In addition, in the data set on Rattus norvegicus [4], the percent of rats showing catalepsy at 100 mg/kg came out at 0%.
Turning to `Oc1nc(-c2ccc(Cl)cc2)c(CN2CCN(c3ccccc3)CC2)o1`, the inhibition in vivo at 100 mg/kg in the data set on Mus musculus [1] amounted to 0%; in the data set on Rattus norvegicus [3] it was 0%; in the data set with Mus musculus [7], 15%. This molecule yielded an LD50 in data set [2] of over 1000 mg/kg. Moreover, the percent of rats showing catalepsy at 100 mg/kg with Rattus norvegicus [4] was found to be 0%.
As to `CCN(CC)CCn1c(-c2ccc(F)cc2)c(CCN2CCN(c3ccccc3)CC2)oc1=O`, the inhibition in vivo at 70 mg/kg with Rattus norvegicus [8] amounted to 0%. The values for the ED50 in the data set on Rattus norvegicus [9] and in the data set with Mus musculus [5] were 35 mg/kg and 60 mg/kg, respectively. Besides, the LD50 in [2] came to 350 mg/kg.
In the case of `Oc1nc(-c2ccc(F)cc2)c(CCN2CCN(c3ccccc3)CC2)o1`, the 50% effective dose (ED50) in the data set on Mus musculus [6] turned out to be 5.4 mg/kg; in the data set on Rattus norvegicus [10] it was 87 mg/kg; in the data set with Rattus norvegicus [9], 47.5 mg/kg; in the data set with Mus musculus [5], 3.6 mg/kg. For the same molecule, the LD50 in data set [2] is over 2000 mg/kg.
Regarding `CC(=O)n1c(-c2ccc(F)cc2)c(CCN2CCN(c3cc(Cl)cc(Cl)c3)CC2)oc1=O`, the median effective dose (ED50) with Mus musculus [6] worked out at 2.7 mg/kg; in the data set on Mus musculus [5], 4.5 mg/kg. In data set [2], this molecule gave an LD50 of 1000 mg/kg. The same molecule had an inhibition in vivo at 100 mg/kg in the data set on Rattus norvegicus [3] of 10%. Besides, the percent of rats showing catalepsy at 100 mg/kg with Rattus norvegicus [4] amounted to 0%.
For the molecule `CCCCn1c(-c2ccc(F)cc2)c(CCN2CCN(c3ccccc3)CC2)oc1=O`, the ED50 in the data set with Mus musculus [6] was 15.4 mg/kg; in the data set with Mus musculus [5], 16 mg/kg. Also, the inhibition in vivo at 150 mg/kg in the data set on Rattus norvegicus [11] worked out at 40%; in the data set on Rattus norvegicus [12] it was 0%. For the same molecule, the 50% lethal dose (LD50) in data set [2] stood at 750 mg/kg.
In the case of `Cn1c(-c2ccc(F)cc2)c(CCN2CCN(c3ccccc3)CC2)oc1=O`, the ED50 with Mus musculus [6] is 21 mg/kg; with Rattus norvegicus [9], 112 mg/kg; in the data set on Mus musculus [5], 19.5 mg/kg. The same molecule came in with a median lethal dose (LD50) in data set [2] of 750 mg/kg. In addition, the percent of rats showing catalepsy at 100 mg/kg in the data set with Rattus norvegicus [4] was 0%.
For `COc1ccccc1N1CCN(CCc2oc(=O)n(C(C)=O)c2-c2ccc(F)cc2)CC1`, the 50% effective dose (ED50) in the data set with Mus musculus [6] worked out at 3.5 mg/kg; in the data set with Rattus norvegicus [10] it was 30 mg/kg; in the data set with Rattus norvegicus [9] it was 14.5 mg/kg; in the data set with Mus musculus [5] it was 4.3 mg/kg. In addition, the LD50 in [2] is 190 mg/kg.
Take `Oc1nc(-c2ccc(F)cc2)c(CCN2CCN(c3ccccc3Cl)CC2)o1`: the figures for the ED50 in the data set on Mus musculus [6] and in the data set on Mus musculus [5] were 15 mg/kg and 14.2 mg/kg, respectively. The same molecule had an LD50 in data set [2] of over 1000 mg/kg. The molecule also showed an inhibition in vivo at 100 mg/kg in the data set with Rattus norvegicus [3] of 0%. Also, the percent of rats showing catalepsy at 100 mg/kg in the data set with Rattus norvegicus [4] is 30%.
On to `Oc1nc(-c2ccc(F)cc2)c(CCN2CCN(c3ccc(Cl)c(Cl)c3)CC2)o1`, for which the results for the inhibition in vivo at 100 mg/kg with Mus musculus [1], in the data set on Rattus norvegicus [3] and in the data set with Mus musculus [7] were 62%, 0% and 21%, respectively. Further, in data set [2], the LD50 is 1000 mg/kg. Moreover, the percent of rats showing catalepsy at 100 mg/kg with Rattus norvegicus [4] turned out to be 0%.
On to `O=c1oc(CCN2CCN(c3ccccc3)CC2)c(-c2ccc(F)cc2)n1Cc1ccccc1`, for which the median effective dose (ED50) in the data set on Rattus norvegicus [9] is 200 mg/kg; in the data set with Mus musculus [5], 51 mg/kg. In addition, the inhibition in vivo at 100 mg/kg with Mus musculus [1] worked out at 40%. Moreover, the LD50 in [2] was determined as 1000 mg/kg. The molecule further yielded an inhibition in vivo at 200 mg/kg in the data set with Rattus norvegicus [13] of 0%.
